Measured values taken from ChEMBL document CHEMBL4385662, “Anti-tubercular activity of novel 4-anilinoquinolines and 4-anilinoquinazolines” (Bioorg Med Chem Lett, 2019).
Activity calls are given as the source filed them. The calls are words filed in the database; no cut-off is given here.

Assays:
[1] = tested on: Mycobacterium tuberculosis; test: Anti-tubercular activity against Mycobacterium tuberculosis H37Rv expressing LuxABCDE assessed as luminescence signal at 1.3 uM by luminescence based assay relative to untreated control; assay type: functional
[2] = cells; assay type: ADME, cell-based; settings: Homo sapiens, WS1, 48 h
[3] = tested on: Mycobacterium tuberculosis; test: Anti-tubercular activity against Mycobacterium tuberculosis H37Rv expressing LuxABCDE assessed as luminescence signal at 2.5 uM by luminescence based assay relative to untreated control; assay type: functional
[4] = tested on: Mycobacterium tuberculosis; test: Anti-tubercular activity against Mycobacterium tuberculosis H37Rv expressing LuxABCDE assessed as relative luminescence by measuring ratio of RLU (test compound)/RLU(no compound) at 5 uM by luminescence based assay; assay type: functional
[5] = tested on: Mycobacterium tuberculosis; test: Anti-tubercular activity against Mycobacterium tuberculosis H37Rv expressing LuxABCDE assessed as relative luminescence by measuring ratio of RLU (test compound)/RLU(no compound) at 10 uM by luminescence based assay; assay type: functional
[6] = tested on: Mycobacterium tuberculosis; test: Anti-tubercular activity against Mycobacterium tuberculosis H37Rv expressing LuxABCDE assessed as relative luminescence by measuring ratio of RLU (test compound)/RLU(no compound) at 20 uM by luminescence based assay; assay type: functional
[7] = tested on: Mycobacterium tuberculosis; test: Anti-tubercular activity against Mycobacterium tuberculosis H37Rv expressing LuxABCDE assessed as relative luminescence by measuring ratio of RLU (test compound)/RLU(no compound) at 1.25 uM by luminescence based assay; assay type: functional
[8] = tested on: Mycobacterium tuberculosis; test: Anti-tubercular activity against Mycobacterium tuberculosis H37Rv expressing LuxABCDE assessed as relative luminescence by measuring ratio of RLU (test compound)/RLU(no compound) at 2.5 uM by luminescence based assay; assay type: functional
[9] = tested on: Mycobacterium tuberculosis; test: Anti-tubercular activity against Mycobacterium tuberculosis H37Rv expressing LuxABCDE assessed as relative luminescence by measuring ratio of RLU (test compound)/RLU(no compound) at 0.625 uM by luminescence based assay; assay type: functional, organism-based
[10] = tested on: Mycobacterium tuberculosis; test: Anti-tubercular activity against Mycobacterium tuberculosis H37Rv expressing LuxABCDE assessed as reduction in microbial growth by luminescence based assay; assay type: functional
Outline: (§1)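 Growth inhibition was assessed by two assays. […] Values are the mean of 3 biological replicates with standard deviation.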

[11] = tested on: Mycobacterium tuberculosis; test: Anti-tubercular activity against Mycobacterium tuberculosis H37Rv expressing LuxABCDE assessed as reduction in microbial growth at 5 uM by luminescence based assay relative to control; assay type: functional; settings: read-out: GI; outline: as §1
[12] = tested on: Mycobacterium tuberculosis; test: Anti-tubercular activity against Mycobacterium tuberculosis H37Rv expressing LuxABCDE assessed as reduction in microbial growth at 20 uM by luminescence based assay relative to control; assay type: functional; settings: read-out: GI; outline: as §1
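Wherever IC50 is given: cell viability loss read out with alamar blue dye, IC50 being the concentration cutting viability by half.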

| Structure (SMILES) | Activity [1] [%] | IC50 [2] [µM] | Activity [3] [%] | Ratio [4] | Ratio [5] | Ratio [6] | Ratio [7] | Ratio [8] | Activity [9] | MIC90 [10] [µM] | inhibition of growth at 5 µM [11] [%] | inhibition of growth at 20 µM [12] [%] |
| --- | --- | --- | --- | --- | --- | --- | --- | --- | --- | --- | --- | --- |
| C#Cc1cccc(Nc2ccnc3cc(OC)c(OC)cc23)c1 | >95 | > 100 | >95 | 1.02 | 0.89 | 0.67 |  |  |  |  |  |  |
| COc1cc(Nc2ccnc3ccc(Br)cc23)cc(OC)c1OC | >95 | > 100 | >95 | 1.35 | 1.41 | 1.28 |  |  |  |  |  |  |
| COc1cc2ncc(C#N)c(Nc3cccc(Br)c3)c2cc1OC | >95 | 11 | >95 | 0.88 | 0.56 | 0.37 |  |  |  |  |  |  |
| COc1ccc2nccc(Nc3ccc(NC(=O)c4ccc(C)cc4)c(O)c3)c2c1 |  | 10 |  | 1.14 | 1.28 | 0.95 | 1.11 | 1.17 |  |  |  |  |
| Oc1ccc2ncnc(Nc3ccc(OCc4ccc(F)cc4)cc3)c2c1 |  | > 100 |  | 0.64 | 0.44 | 0.32 | 0.86 | 0.76 | inactive |  |  |  |
| Oc1ccc2c(Nc3ccc(OCc4ccc(F)cc4)cc3)ncnc2c1 |  | > 100 |  | 0.9 | 0.89 | 0.83 | 0.94 | 1.01 | inactive |  |  |  |
| COc1cc2nccc(Nc3ccc(OCc4cccc(F)c4)c(Cl)c3)c2cc1OC | >95 | 11 | >95 | 0.78 | 0.22 | 0.1 |  |  |  |  |  |  |
| COc1cc2ncnc(Nc3ccc(F)c(Cl)c3)c2cc1OCCCN1CCOCC1 |  |  |  |  |  |  |  |  | inactive |  |  |  |
| COc1cc(Nc2ccnc3ccc(C(F)(F)F)cc23)cc(OC)c1OC | >95 | > 100 | >95 | 1.23 | 1.14 | 1.21 |  |  |  |  |  |  |
| Oc1ccc2ncnc(Nc3ccc(OCc4ccccc4F)cc3)c2c1 |  | 28 |  | 0.63 | 0.46 | 0.28 | 0.89 | 0.82 | inactive |  |  |  |
| Oc1cc2ncnc(Nc3ccc(OCc4ccc(F)cc4)cc3)c2cc1O |  | > 100 |  | 1 | 0.89 | 0.76 | 1.04 | 1.14 | inactive |  |  |  |
| CS(=O)(=O)CCNCc1ccc(-c2ccc3ncnc(Nc4ccc(OCc5cccc(F)c5)c(Cl)c4)c3c2)o1 [LAPATINIB] |  | 13 |  | 0.74 | 0.17 | 0.08 | 0.99 | 0.9 | inactive |  |  |  |
| COc1cc2ncc(C#N)c(Nc3cc(OC)c(OC)c(OC)c3)c2cc1OC | >95 | > 100 | >95 | 1.03 | 1.01 | 0.97 |  |  |  |  |  |  |
| Oc1cc2ncnc(Nc3ccc(OCc4ccccc4)cc3)c2cc1O |  | 8.8 |  | 0.91 | 0.76 | 0.69 | 0.95 | 0.93 | inactive |  |  |  |
| COc1cc2nccc(Nc3cc(OC)c(OC)c(OC)c3)c2cc1OC | >95 | > 100 | >95 | 1.26 | 1.11 | 1.06 |  |  |  |  |  |  |
| COc1cc2nccc(Nc3ccc(NC(=O)c4ccc(C(C)(C)C)cc4)c(O)c3)c2cc1OC |  | 2.6 |  | 1.06 | 0.72 | 0.25 | 1.1 | 1.12 |  |  |  |  |
| COc1cc2nccc(Nc3ccc(NC(=O)c4ccc(C)cc4)c(O)c3)c2cc1OC |  | 16 |  | 1.13 | 1.05 | 0.45 | 1.14 | 1.09 |  |  |  |  |
| COc1cc2nccc(Nc3cccc(Br)c3)c2cc1OC | >95 | 9.6 | >95 | 1.03 | 0.9 | 0.6 |  |  |  |  |  |  |
| Oc1ccc2ncnc(Nc3ccc(OCc4cccc(F)c4)cc3)c2c1 |  | 12 |  | 0.49 | 0.39 | 0.25 | 0.76 | 0.64 | inactive |  |  |  |

| Structure (SMILES) | Activity [1] [%] | IC50 [2] [µM] | Activity [3] [%] | Ratio [4] | Ratio [5] | Ratio [6] | Ratio [7] | Ratio [8] | Activity [9] | MIC90 [10] [µM] | inhibition of growth at 5 µM [11] [%] | inhibition of growth at 20 µM [12] [%] |
| --- | --- | --- | --- | --- | --- | --- | --- | --- | --- | --- | --- | --- |
| C#Cc1cccc(Nc2c(C#N)cnc3cc(OC)c(OC)cc23)c1 | >95 | > 100 | >95 | 1.08 | 1.03 | 0.98 |  |  |  |  |  |  |
| COCCOc1cc2ncnc(Nc3cc(OC)c(OC)c(OC)c3)c2cc1OCCOC | >95 | > 100 | >95 | 1.02 | 0.96 | 0.87 |  |  |  |  |  |  |
| COc1cc2ncnc(Nc3cc(OC)c(OC)c(OC)c3)c2cc1OC | >95 | > 100 | >95 | 1.03 | 1.01 | 0.94 |  |  |  |  |  |  |
| COc1ccc2c(Nc3ccc(NC(=O)c4ccc(C)cc4)c(O)c3)ccnc2c1 |  | 4.7 |  | 1.09 | 1.11 | 0.96 | 1.13 | 1.11 |  |  |  |  |
| COc1cc2ncnc(Nc3cccc(Br)c3)c2cc1OC | >95 | 3.9 | >95 | 0.98 | 0.71 | 0.65 |  |  |  |  |  |  |
| COc1ccc2c(Nc3ccc(OCc4ccccc4)cc3)ncnc2c1 |  | > 100 |  | 0.99 | 0.87 | 0.64 | 1.05 | 1.12 | inactive |  |  |  |
| Oc1ccc2c(Nc3ccc(OCc4ccccc4)cc3)ncnc2c1 |  | > 100 |  | 0.89 | 0.88 | 0.89 | 0.9 | 0.9 | inactive |  |  |  |
| C#Cc1cccc(Nc2ccnc3cc(OCCOC)c(OCCOC)cc23)c1 | >95 | > 100 | >95 | 0.88 | 0.79 | 0.58 |  |  |  |  |  |  |
| COc1ccc2ncnc(Nc3ccc(OCc4ccccc4)cc3)c2c1 |  | > 100 |  | 0.89 | 0.83 | 0.62 | 1.04 | 1.07 | inactive |  |  |  |
| COc1cc(Nc2ncnc3ccc(C(F)(F)F)cc23)cc(OC)c1OC | >95 | > 100 | >95 | 1.25 | 1.12 | 1.06 |  |  |  |  |  |  |
| COc1cc2nccc(Nc3ccc(NC(C)=O)cc3)c2cc1OC |  | 9.7 |  | 1.11 | 1.07 | 1.02 | 1.21 | 1.1 |  |  |  |  |
| COc1cc2ncnc(Nc3ccc(OCc4ccccc4)cc3)c2cc1OC |  | > 100 |  | 0.83 | 0.77 | 0.6 | 1.04 | 1.04 | inactive |  |  |  |
| C#Cc1cccc(Nc2ncnc3cc(OCCOC)c(OCCOC)cc23)c1 |  |  |  |  |  |  |  |  | inactive |  |  |  |
| COc1cc2nccc(Nc3ccc(OCc4ccc(C)cc4)cc3)c2cc1OC |  | 5.4 |  | 0.1 | 0.08 | 0.09 | 0.43 | 0.17 |  | 0.63 to 1.25 | 98 | 98 |
| C#Cc1cccc(Nc2ncnc3cc(OC)c(OC)cc23)c1 | >95 | > 100 | >95 | 0.93 | 0.83 | 0.69 |  |  |  |  |  |  |
| COc1cc2ncnc(Nc3ccc(OCc4cccc(F)c4)c(Cl)c3)c2cc1OC | >95 | 1.1 | >95 | 0.92 | 0.74 | 0.8 |  |  |  |  |  |  |
| Oc1ccc2nccc(Nc3ccc(OCc4ccccc4)cc3)c2c1 |  | 2.5 |  | 0.66 | 0.42 | 0.37 | 0.95 | 0.86 | inactive |  |  |  |
| Oc1ccc2ncnc(Nc3ccc(OCc4ccccc4)cc3)c2c1 |  | 26 |  | 0.96 | 0.9 | 0.8 | 0.95 | 0.94 | inactive |  |  |  |
